# Laboratory results: ChEMBL document CHEMBL1131231, “New azole antifungals. 2. Synthesis and antifungal activity of heterocyclecarboxamide derivatives of 3-amino-2-aryl-1-azolyl-2-butanol” (1998)
# Tests used:
# [1] = The compound was tested in vitro for antifungal activity against 10 yeasts.; type: functional
# In short: (§1)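 Agar dilution on Kimmig's agar with 0.5% glycerol; ATCC or clinical isolates, inocula at 10⁵ cfu/mL. Drugs from 800 μg/mL stock in 50% ethanol, 2-fold serial dilutions 80 to 0.03 μg/mL in plates. Incubated 25 °C, 48 h for yeasts, 120 h for filamentous fungi. Value is geometric mean of MICs (μg/mL); >80 taken as 160, ≤0.03 as 0.03.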
# Candida albicans [2] = test: In vivo antifungal activity against murine candidosis model after peroral administration with 0.5 mg/kg at various time intervals. (percent protection for 100% mortality with untreated group); type: functional; conditions: route oral
# In short: (§2)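 Male mice, groups of 10, infected iv with 0.2 mL Candida albicans at (2–8) × 10⁷ cfu/mL. Oral suspension in 1% Tween + 0.2% carboxymethylcellulose in water, given 1, 4 and 24 h post-infection; vehicle controls and a fluconazole group at the same dose. Survival scored on days 1, 2, 3, 5, 7, 9, reported as % surviving on the day untreated, or fluconazole-treated, mortality reached 100%.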
# Candida albicans [3] = test: In vivo antifungal activity against murine candidosis model after peroral administration with 0.5 mg/kg at various time intervals. (percent protection for 100% mortality with fluconazole-treated group.); type: functional; conditions: route oral; in short: as §2
# [4] = The compound was tested in vitro for antifungal activity against 6 filamentous fungi.; type: functional; in short: as §1
# [5] = In vivo antifungal activity against murine candidosis model after peroral administration with 1 mg/kg for 5 days.(percent protection for 100% mortality with untreated group); type: functional, Mus musculus; conditions: route oral
# In short: (§3)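 Second murine systemic Candida albicans model. Mice, n = 10 per group, dosed orally once daily for 5 days after infection. Animals observed for 65 days, with survival rate as read-out and vehicle controls included. Reported as % protection on the day of 100% mortality in the untreated group or in the fluconazole-treated group.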
# Mus musculus [6] = test: In vivo antifungal activity against murine candidosis model after peroral administration with 1 mg/kg for 5 days.(percent protection for 100% mortality with fluconazole-treated group.); type: functional; conditions: route oral; in short: as §3
# Mus musculus [7] = test: In vivo antifungal activity against murine candidosis model after peroral administration with 2.5 mg/kg at various time intervals. (percent protection for 100% mortality with fluconazole-treated group.); type: functional; conditions: route oral; in short: as §2
# Mus musculus [8] = test: In vivo antifungal activity against murine candidosis model after peroral administration with 2.5 mg/kg at various time intervals. (percent protection for 100% mortality with untreated group); type: functional; conditions: route oral; in short: as §2
# Mus musculus [9] = test: In vivo antifungal activity against murine candidosis model after peroral administration with 0.5 mg/kg for 5 days.(percent protection for 100% mortality with fluconazole-treated group.); type: functional; conditions: route oral; in short: as §3
# Mus musculus [10] = test: In vivo antifungal activity against murine candidosis model after peroral administration with 0.5 mg/kg for 5 days.(percent protection for 100% mortality with untreated group); type: functional; conditions: route oral; in short: as §3
# Candida albicans [11] = test: In vivo antifungal activity against murine candidosis model after peroral administration with 1 mg/kg at various time intervals. (percent protection for 100% mortality with untreated group); type: functional; conditions: route oral; in short: as §2
# Candida albicans [12] = test: In vivo antifungal activity against murine candidosis model after peroral administration with 1 mg/kg at various time intervals. (percent protection for 100% mortality with fluconazole-treated group.); type: functional; conditions: route oral; in short: as §2
SMILES,MIC [1] [µg/mL],Protection (Candida albicans [2]) [%],Protection (Candida albicans [3]) [%],MIC [4] [µg/mL],Protection [5] [%],Protection (Mus musculus [6]) [%],Protection (Mus musculus [7]) [%],Protection (Mus musculus [8]) [%],Protection (Mus musculus [9]) [%],Protection (Mus musculus [10]) [%],Protection (Candida albicans [11]) [%],Protection (Candida albicans [12]) [%]
CS(=O)(=O)O.Cc1nc(-c2ccc(C#N)cc2)sc1C(=O)N[C@H](C)[C@](O)(Cn1cncn1)c1ccc(F)cc1F,1.2,100,100,4,100,10,–,–,–,–,–,–
OC(Cn1cncn1)(Cn1cncn1)c1ccc(F)cc1F [FLUCONAZOLE],30,100,–,> 80,100,–,–,–,–,–,–,–
C[C@H]([C@](O)(Cn1cncn1)c1ccc(F)cc1F)S(C)(=O)=O [GENACONAZOLE],8.7,100,100,25,100,20,–,–,–,–,–,–
C[C@@H](NC(=O)c1ccc(-c2cccnc2)s1)[C@](O)(Cn1cncn1)c1ccc(F)cc1F,1.6,–,–,> 80,–,–,0,60,–,–,–,–
C[C@@H](n1cnc2cc(-c3ccc(C#N)cc3)sc2c1=O)[C@](O)(Cn1cncn1)c1ccc(F)cc1F,0.3,–,–,13,–,–,–,–,40,100,100,100
Cc1cc2nnc(C(=O)N[C@H](C)[C@](O)(Cn3cncn3)c3ccc(F)cc3F)c(C)n2n1,10,–,–,> 80,–,–,0,0,–,–,–,–
C[C@@H](n1cnc2cc(-c3ccc(Cl)cc3)sc2c1=O)[C@](O)(Cn1cncn1)c1ccc(F)cc1F,0.2,–,–,2.2,100,100,–,–,–,–,100,100
Cc1c(S(=O)(=O)c2ccc(Cl)cc2)csc1C(=O)N[C@H](C)[C@](O)(Cn1cncn1)c1ccc(F)cc1F,1.6,–,–,11,–,–,–,–,–,–,70,0
Cc1nn(-c2ccc(Cl)cc2)c(C)c1C(=O)N[C@H](C)[C@](O)(Cn1cncn1)c1ccc(F)cc1F,1.5,–,–,8.9,–,–,–,–,–,–,90,20
C[C@@H](NC(=O)c1cnn(-c2ccc(Cl)cc2)c1N)[C@](O)(Cn1cncn1)c1ccc(F)cc1F,2.7,–,–,45,–,–,–,–,–,–,80,0
C[C@@H](c1ncncc1F)[C@](O)(Cn1cncn1)c1ccc(F)cc1F [VORICONAZOLE],0.6,0,0,0.5,20,0,–,–,–,–,–,–
COc1ccc(-n2ncc(C(=O)N[C@H](C)[C@](O)(Cn3cncn3)c3ccc(F)cc3F)c2C)cc1,6.1,–,–,23,–,–,–,–,–,–,0,0
Cc1nn(C)c2ncc(C(=O)N[C@H](C)[C@](O)(Cn3cncn3)c3ccc(F)cc3F)c(Cl)c12,19,–,–,> 80,–,–,0,0,–,–,–,–
C[C@@H](c1nc(-c2ccc(C#N)cc2)cs1)[C@](O)(Cn1cncn1)c1ccc(F)cc1F [RAVUCONAZOLE],0.3,50,0,0.8,20,0,–,–,–,–,–,–
Cc1c(C(=O)N[C@H](C)[C@](O)(Cn2cncn2)c2ccc(F)cc2F)cnn1-c1ccccc1Cl,11,–,–,> 80,–,–,–,–,–,–,0,0
CC(C)c1c(C(=O)N[C@H](C)[C@](O)(Cn2cncn2)c2ccc(F)cc2F)cnn1-c1ccc(Cl)cc1,3.3,–,–,> 80,–,–,–,–,–,–,60,0
Cc1c(C(=O)N[C@H](C)[C@](O)(Cn2cncn2)c2ccc(F)cc2F)cnn1-c1ccc(F)cc1F,5.3,–,–,63,–,–,–,–,–,–,0,0
